Test results published in ChEMBL document CHEMBL3525967, “In vitro glucuronidation of the antibacterial triclocarban and its oxidative metabolites” (Drug Metab Dispos, 2012).

Columns and labels:
Assay type in all cases: ADME
[1] = target: T1, UDP-glucuronosyltransferase 1A1 (Homo sapiens, UniProt P22309); assay: Drug metabolism assessed as human UGT1A1-mediated glucuronidation expressed in baculovirus infected insect sf9 cells incubated for 5 mins prior to UDPGA addition measured after 5 to 30 mins by LC-UV analysis
T1 sequence (P22309 whole entry): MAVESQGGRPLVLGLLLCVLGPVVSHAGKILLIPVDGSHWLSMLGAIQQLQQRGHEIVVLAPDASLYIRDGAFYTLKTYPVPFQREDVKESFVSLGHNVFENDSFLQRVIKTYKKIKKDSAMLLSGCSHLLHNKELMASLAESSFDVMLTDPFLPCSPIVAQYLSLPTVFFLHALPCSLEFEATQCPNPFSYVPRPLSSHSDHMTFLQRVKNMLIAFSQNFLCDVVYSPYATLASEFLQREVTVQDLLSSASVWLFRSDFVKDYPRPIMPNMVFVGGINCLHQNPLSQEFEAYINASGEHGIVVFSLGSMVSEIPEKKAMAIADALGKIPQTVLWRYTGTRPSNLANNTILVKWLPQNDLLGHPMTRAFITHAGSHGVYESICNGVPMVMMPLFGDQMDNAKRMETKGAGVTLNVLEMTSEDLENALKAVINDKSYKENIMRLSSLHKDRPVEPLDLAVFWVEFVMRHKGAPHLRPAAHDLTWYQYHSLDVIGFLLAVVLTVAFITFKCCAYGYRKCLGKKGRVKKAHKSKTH
In short: (§1)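 Microsomes or Sf-9 Supersomes (5 µg protein in 200 µL 100 mM potassium phosphate pH 7.4) pre-treated with alamethicin on ice 15 min; substrate 10 µM final (2% DMSO), MgCl2 and saccharolactone 10 mM each; 5 min preincubation at 37 °C, then UDPGA to start. Samples taken at 5, 10, 15, 30 min (or 2, 5, 10, 15 min) into ACN with internal standard; LC-UV-ESI-MS/MS.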

[2] = target: T2, UDP-glucuronosyltransferase 1A10 (Homo sapiens, UniProt Q9HAW8); assay: Drug metabolism assessed as human UGT1A10-mediated glucuronidation expressed in baculovirus infected insect sf9 cells incubated for 5 mins prior to UDPGA addition measured after 5 to 30 mins by LC-UV analysis; in short: as §1
T2 sequence (Q9HAW8 whole entry): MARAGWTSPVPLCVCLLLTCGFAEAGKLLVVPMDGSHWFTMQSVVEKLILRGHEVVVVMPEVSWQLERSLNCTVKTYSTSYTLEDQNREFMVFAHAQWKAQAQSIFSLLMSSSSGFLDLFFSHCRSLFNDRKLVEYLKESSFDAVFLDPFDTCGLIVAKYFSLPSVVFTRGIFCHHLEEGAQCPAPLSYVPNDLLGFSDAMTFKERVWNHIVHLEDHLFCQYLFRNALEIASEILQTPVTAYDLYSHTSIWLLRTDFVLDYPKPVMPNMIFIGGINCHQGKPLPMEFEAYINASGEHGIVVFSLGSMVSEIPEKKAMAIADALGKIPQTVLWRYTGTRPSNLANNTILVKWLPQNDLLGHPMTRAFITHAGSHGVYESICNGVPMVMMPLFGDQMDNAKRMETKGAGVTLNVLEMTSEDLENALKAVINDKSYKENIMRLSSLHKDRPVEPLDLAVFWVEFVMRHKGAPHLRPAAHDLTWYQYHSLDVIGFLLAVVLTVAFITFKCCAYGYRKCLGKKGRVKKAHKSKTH

[3] = target: T3, UDP-glucuronosyltransferase 2B7 (Homo sapiens, UniProt P16662); assay: Drug metabolism assessed as human UGT2B7-mediated glucuronidation expressed in baculovirus infected insect sf9 cells incubated for 5 mins prior to UDPGA addition measured after 5 to 30 mins by LC-UV analysis; in short: as §1
T3 sequence (P16662 whole entry): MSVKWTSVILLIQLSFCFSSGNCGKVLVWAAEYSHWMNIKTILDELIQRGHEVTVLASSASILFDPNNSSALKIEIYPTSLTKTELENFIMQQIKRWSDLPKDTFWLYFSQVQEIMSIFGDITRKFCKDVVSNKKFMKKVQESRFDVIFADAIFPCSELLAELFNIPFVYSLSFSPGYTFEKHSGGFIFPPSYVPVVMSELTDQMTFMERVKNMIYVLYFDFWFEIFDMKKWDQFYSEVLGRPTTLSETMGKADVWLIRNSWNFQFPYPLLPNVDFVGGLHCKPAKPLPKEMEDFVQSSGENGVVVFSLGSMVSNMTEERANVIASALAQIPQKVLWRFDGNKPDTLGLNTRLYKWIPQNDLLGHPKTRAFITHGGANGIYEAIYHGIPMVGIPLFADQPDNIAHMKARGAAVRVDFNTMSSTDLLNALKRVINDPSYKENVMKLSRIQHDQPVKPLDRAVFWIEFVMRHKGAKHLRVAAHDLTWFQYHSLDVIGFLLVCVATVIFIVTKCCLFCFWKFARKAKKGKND

[4] = target: T4, UDP-glucuronosyltransferase 2B15 (Homo sapiens, UniProt P54855); assay: Drug metabolism assessed as human UGT2B15-mediated glucuronidation expressed in baculovirus infected insect sf9 cells incubated for 5 mins prior to UDPGA addition measured after 5 to 30 mins by LC-UV analysis; in short: as §1
T4 sequence (P54855 whole entry): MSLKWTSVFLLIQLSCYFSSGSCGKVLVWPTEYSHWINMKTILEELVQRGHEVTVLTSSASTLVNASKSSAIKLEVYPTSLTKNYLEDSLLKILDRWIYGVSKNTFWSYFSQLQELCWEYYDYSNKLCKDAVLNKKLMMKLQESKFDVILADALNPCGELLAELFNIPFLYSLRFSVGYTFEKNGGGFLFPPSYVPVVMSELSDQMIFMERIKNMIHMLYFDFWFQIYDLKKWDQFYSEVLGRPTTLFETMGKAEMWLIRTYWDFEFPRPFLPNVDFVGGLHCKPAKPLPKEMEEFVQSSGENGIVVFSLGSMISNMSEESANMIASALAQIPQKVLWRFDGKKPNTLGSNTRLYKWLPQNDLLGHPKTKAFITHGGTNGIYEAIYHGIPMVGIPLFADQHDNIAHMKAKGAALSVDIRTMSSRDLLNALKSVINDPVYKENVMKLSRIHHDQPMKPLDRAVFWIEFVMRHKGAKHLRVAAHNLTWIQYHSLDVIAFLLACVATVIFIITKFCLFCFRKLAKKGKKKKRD

Row | Drug metabolism [1] | Drug metabolism [2] | Drug metabolism ([3]; BLD = below limit of detection) | Drug metabolism [4] | Drug metabolism ([2]; BLD = below limit of detection) | Drug metabolism [3] | SMILES
1 | 850 pmol/min/mg | 210 pmol/min/mg | BLD | metabolite_not_detected | – | – | O=C(Nc1ccc(Cl)c(Cl)c1)Nc1ccc(Cl)cc1O
2 | 820 pmol/min/mg | 280 pmol/min/mg | BLD | metabolite_not_detected | – | – | O=C(Nc1ccc(Cl)cc1)Nc1cc(Cl)c(Cl)cc1O
3 | 520 pmol/min/mg | – | – | metabolite_not_detected | BLD | metabolite_not_detected | O=C(Nc1ccc(Cl)c(O)c1)Nc1ccc(Cl)c(Cl)c1
